Test results from ChEMBL document CHEMBL1132111, “Design and synthesis of novel alpha(1)(a) adrenoceptor-selective antagonists. 4. Structure-activity relationship in the dihydropyrimidine series” (J Med Chem, 1999).
Where “and” joins values, the source holds several entries; their conditions need not be identical. Identical values can stand only once.

What was measured:
[1] = molecular target: T1, Alpha-1D adrenergic receptor (Homo sapiens, UniProt P25100); experiment: Binding affinity against Alpha-1D adrenergic receptor (recombinant human receptor) using [3H]-prazosin.
T1 sequence (P25100 whole entry): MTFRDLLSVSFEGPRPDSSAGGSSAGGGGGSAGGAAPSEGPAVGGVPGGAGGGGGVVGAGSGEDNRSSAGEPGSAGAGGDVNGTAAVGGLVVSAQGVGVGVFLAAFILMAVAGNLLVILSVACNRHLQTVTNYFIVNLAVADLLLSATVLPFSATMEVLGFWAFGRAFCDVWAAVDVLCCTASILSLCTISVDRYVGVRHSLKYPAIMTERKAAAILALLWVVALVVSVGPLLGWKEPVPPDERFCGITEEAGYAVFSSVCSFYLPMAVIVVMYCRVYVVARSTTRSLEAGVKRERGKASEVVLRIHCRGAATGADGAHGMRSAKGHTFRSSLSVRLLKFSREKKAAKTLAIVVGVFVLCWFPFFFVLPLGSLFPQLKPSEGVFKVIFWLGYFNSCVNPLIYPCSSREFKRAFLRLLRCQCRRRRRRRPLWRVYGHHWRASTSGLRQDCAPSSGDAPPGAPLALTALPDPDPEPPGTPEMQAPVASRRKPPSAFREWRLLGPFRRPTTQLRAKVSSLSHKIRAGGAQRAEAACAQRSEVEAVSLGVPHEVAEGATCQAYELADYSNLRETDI

[2] = molecular target: T2, Alpha-1B adrenergic receptor (Homo sapiens, UniProt P35368); experiment: Binding affinity against Alpha-1B adrenergic receptor (recombinant human receptor) using [3H]prazosin.
T2 sequence (P35368 whole entry): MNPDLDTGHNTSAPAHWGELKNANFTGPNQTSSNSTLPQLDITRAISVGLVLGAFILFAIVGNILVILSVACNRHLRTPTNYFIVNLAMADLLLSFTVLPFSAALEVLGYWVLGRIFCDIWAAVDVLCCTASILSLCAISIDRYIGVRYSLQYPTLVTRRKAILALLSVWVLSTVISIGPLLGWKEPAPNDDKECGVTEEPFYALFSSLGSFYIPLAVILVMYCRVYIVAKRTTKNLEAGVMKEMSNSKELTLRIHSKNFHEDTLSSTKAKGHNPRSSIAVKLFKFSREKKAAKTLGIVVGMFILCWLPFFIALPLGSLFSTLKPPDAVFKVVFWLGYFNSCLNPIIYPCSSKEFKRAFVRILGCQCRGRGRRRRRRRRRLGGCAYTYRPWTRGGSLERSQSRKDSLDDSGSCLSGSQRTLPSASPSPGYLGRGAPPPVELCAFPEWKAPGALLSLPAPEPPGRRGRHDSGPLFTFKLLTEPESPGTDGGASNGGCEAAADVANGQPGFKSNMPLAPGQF

[3] = Selectivity against alpha-1a receptor over alpha-2a,b,c adrenoceptors
Outline: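 Binding affinities (Ki, nM) measured at recombinant human α1a and α2a, α2b and α2c adrenoceptors; fold selectivity expressed as the ratio of α2 subtype Ki to α1a Ki.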

[4] = molecular target: T3, Alpha-1A adrenergic receptor (Homo sapiens, UniProt P35348); experiment: Binding affinity against Alpha-1A adrenergic receptor (recombinant human receptor) using [3H]prazosin.
T3 sequence (P35348 whole entry): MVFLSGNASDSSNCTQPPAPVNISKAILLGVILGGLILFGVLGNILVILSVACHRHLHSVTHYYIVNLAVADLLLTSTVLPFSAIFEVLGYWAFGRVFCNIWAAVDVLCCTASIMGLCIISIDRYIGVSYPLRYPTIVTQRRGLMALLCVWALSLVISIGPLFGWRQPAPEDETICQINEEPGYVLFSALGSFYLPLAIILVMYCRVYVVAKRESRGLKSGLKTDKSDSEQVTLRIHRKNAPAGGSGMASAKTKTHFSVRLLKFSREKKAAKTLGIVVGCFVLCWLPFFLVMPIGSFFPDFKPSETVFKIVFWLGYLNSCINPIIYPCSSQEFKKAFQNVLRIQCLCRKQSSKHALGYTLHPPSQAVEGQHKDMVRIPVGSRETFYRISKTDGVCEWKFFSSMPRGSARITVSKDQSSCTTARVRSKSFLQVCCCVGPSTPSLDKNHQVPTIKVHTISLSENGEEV

[5] = tested on: Rattus norvegicus; experiment: Area under curve at a peroral dose of 3 mg/kg in rat; format: ADME, organism-based; set-up: dose 3 mg/kg, route oral; details: in vivo, po
Outline: (§1)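 Each compound dosed once intravenously at 1 mg/kg and orally at 3 mg/kg. Exposure read as plasma area under the concentration-time curve, reported in µmol min/L.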

[6] = tested on: Rattus norvegicus; experiment: Area under curve at an iv dose of 1 mg/kg in rat; format: ADME, organism-based; set-up: dose 1 mg/kg, route intravenous; details: in vivo; outline: as §1
[7] = Plasma half life in dog; format: ADME, organism-based, Canis lupus familiaris
[8] = Plasma half life in rat; format: ADME, organism-based
[9] = Bioavailability in dog; format: ADME, organism-based, Canis lupus familiaris; details: in vivo
[10] = Bioavailability in rat; format: ADME, organism-based; details: in vivo
[11] = species on record: Rattus norvegicus; experiment: Antagonistic activity inhibiting phenylephrine induced contractions in isolated rat prostate.; format: functional, Prostate gland
[12] = Selectivity for alpha-1a receptor against rat L-type calcium channel by [3H]nitrendipine binding
[13] = tested on: Canis familiaris; experiment: Area under curve at a peroral dose of 3 mg/kg in dog; format: ADME, organism-based, Canis lupus familiaris; set-up: dose 3 mg/kg, route oral; details: in vivo, po; outline: as §1
[14] = tested on: Canis familiaris; experiment: Area under curve at an iv dose of 1 mg/kg in dog; format: ADME, organism-based, Canis lupus familiaris; set-up: dose 1 mg/kg, route intravenous; details: in vivo; outline: as §1
[15] = Bioavailability in dog(iv: 1 mg/kg); format: ADME, organism-based, Canis lupus familiaris; details: in vivo

Row | Structure (SMILES) | Ki [1] | Ki [2] | Fold selective [3] | Ki [4] [µM] | other results
1 | COC(=O)C1=C(C)N=C(C)N(CCC[C@H](C)CN2CCC(C(=O)OC)(c3ccccc3)CC2)C1c1ccc(F)c(F)c1 (single isomer, unassigned; (+)) | 0.91 µM | 0.43 µM | < 50 | 0.0016 | –
2 | COC(=O)C1=C(C)N=C(C)N(CCCCCN2CCC(C(=O)OC)(c3ccccc3)CC2)C1c1ccc(F)c(F)c1 (configuration not stated) | 0.55 µM and 0.18 µM | 0.7 µM and 0.19 µM | – | – | –
3 | COC(=O)C1=C(C)N=C(C)N(CCC[C@H](C)CN2CCC(C#N)(c3ccccc3)CC2)C1c1ccc(F)c(F)c1 (some centres not stated) | 1.1 µM | 0.48 µM | > 120 | 0.0012 | –
4 | COC(=O)C1=C(C)N=C(C)N(CCCCCN2CCN(c3ccccc3C(N)=O)CC2)C1c1ccc(F)c(F)c1 (configuration not stated) | 0.58 µM | 0.24 µM | – | 0.0006 | AUC [5]: 4 uM min l-1; AUC [6]: 5 uM min l-1; half-life [7]: 4 h; half-life [8]: 2.1 h; bioavailability [9]: < 10%; bioavailability [10]: 21%; Kb [11]: 0.007 µM
5 | COC(=O)C1=C(C)N=C(C)N(CCC[C@@H](C)CN2CCC(C#N)(c3ccccc3)CC2)C1c1ccc(F)c(F)c1 (some centres not stated) | 1.6 µM | 1.7 µM | < 10 | 0.022 | –
6 | COC(=O)C1=C(C)N=C(C)N(CCCCCN2CCN(c3ccccc3OC)CC2)C1c1ccc(F)c(F)c1 (configuration not stated) | 0.065 µM | 0.067 µM | < 100 | 0.0004 | –
7 | COC(=O)C1=C(C)N=C(C)N(CCCCCN2CCC(c3ccccc3OC)CC2)C1c1ccc(F)c(F)c1 (configuration not stated) | 0.12 µM | 0.14 µM | > 100 | 0.0003 | –
8 | COC(=O)C1=C(C)N=C(C)N(Cc2cccc(CN3CCC(C(=O)OC)(c4ccccc4)CC3)c2)C1c1ccc(F)c(F)c1 (configuration not stated) | 0.57 µM | 0.32 µM | > 130 | 0.0068 | –
9 | COC(=O)C1=C(C)N=C(C)N(CCCCCN2CCC(C#N)(c3ccccc3)CC2)C1c1ccc(F)c(F)c1 (configuration not stated) | 1.1 µM | 0.49 µM | > 300 | 0.001 | –
10 | COC(=O)C1=C(C)NC(=O)N(CCCCCN2CCC(C(=O)OC)(c3ccccc3)CC2)C1c1ccc(F)c(F)c1 (configuration not stated) | – | – | > 1000 | – | –
11 | COCC1=C(C(=O)OC)C(c2ccc(F)c(F)c2)N(CCCCCN2CCC(C#N)(c3ccccc3)CC2)C(C)=N1 (configuration not stated) | 0.68 µM | 0.4 µM | > 4000 | 0.0004 | –
12 | COC(=O)C1=C(C)N=C(C)N(CCCCCN2CCC(c3ccccc3)CC2)C1c1ccc(F)c(F)c1 (configuration not stated) | 0.22 µM | 0.093 µM | > 300 | 0.0004 | –
13 | COC(=O)C1=C(C)N=C(C)N(CCCCN2CCC(C(=O)OC)(c3ccccc3)CC2)C1c1ccc(F)c(F)c1 (configuration not stated) | 0.61 µM | 0.44 µM | < 80 | 0.0036 | –
14 | COCC1=NC(C)=C(C(=O)OC)C(c2ccc(F)c(F)c2)N1CCCCCN1CCC(C#N)(c2ccccc2)CC1 (configuration not stated) | 0.48 µM | 0.31 µM | > 700 | 0.0004 | –
15 | COC(=O)C1=C(C)N=C(C)N(CCCCCN2CCC(c3ccccc3C(F)(F)F)CC2)C1c1ccc(F)c(F)c1 (configuration not stated) | 1.1 µM | 0.5 µM | – | 0.0011 | Selectivity [12]: < 100
16 | COC(=O)C1(c2ccccc2)CCN(CCCCCN2C(C)=NC(C)=C(C(N)=O)C2c2ccc(F)cc2F)CC1 (configuration not stated) | 0.69 µM | 0.41 µM | < 10 | 0.0042 | –
17 | COC(=O)C1=C(C)N=C(C)N(CCC[C@H](C)CN2CCN(c3ccccc3C(N)=O)CC2)C1c1ccc(F)c(F)c1 (some centres not stated) | 1.7 µM | 0.81 µM | < 100 | 0.0035 | –
18 | CNC(=O)C1=C(C)N=C(C)N(CCCCCN2CCC(C(=O)OC)(c3ccccc3)CC2)C1c1ccc(F)cc1F (configuration not stated) | 1.9 µM | 0.87 µM | < 80 | 0.014 | –
19 | COC(=O)C1=C(C)N=C(C)N(CCCCCN2CCN(c3ccccc3C(=O)OC)CC2)C1c1ccc(F)c(F)c1 (configuration not stated) | 0.079 µM | 0.034 µM | > 100 | 0.0005 | –
20 | COC(=O)C1=C(C)N=C(C)N(CCC[C@@H](C)CN2CCN(c3ccccc3C(N)=O)CC2)C1c1ccc(F)c(F)c1 (single isomer, unassigned; (+)) | 1.7 µM | 1.5 µM | < 10 | 0.02 | –
21 | COC(=O)C1=C(C)N=C(C)N(CCCCCN2CCC(c3ccc(C)cc3)(c3ccccc3C)CC2)C1c1ccc(F)c(F)c1 (configuration not stated) | 0.44 µM | 0.25 µM | – | 0.0001 | AUC [13]: 8 uM min l-1; AUC [5]: 21 uM min l-1; AUC [14]: 11 uM min l-1; AUC [6]: 35 uM min l-1; half-life [7]: 0.5 h; half-life [8]: 4.7 h; bioavailability [15]: 8%; bioavailability [10]: 17%; Kb [11]: 0.027 µM
22 | COC(=O)C1=C(C)N=C(C)N(CCCCCN2CCC(C(=O)OC)(c3ccccc3)CC2)C1c1ccc(F)cc1F (configuration not stated) | 0.7 µM | 0.16 µM | > 1000 | 0.0005 | –
